Experimental data gathered from unrelated publications.
Each line is one published result; the experiments were not run side by side.
KIT A829P: Mast/stem cell growth factor receptor Kit (KIT, Homo sapiens, UniProt P10721, A829P)
KIT D816H: Mast/stem cell growth factor receptor Kit (KIT, Homo sapiens, UniProt P10721, D816H)
KIT V559D/V654A: Mast/stem cell growth factor receptor Kit (KIT, Homo sapiens, UniProt P10721, V559D/V654A)
KIT L576P: Mast/stem cell growth factor receptor Kit (KIT, Homo sapiens, UniProt P10721, L576P)
KIT D816V: Mast/stem cell growth factor receptor Kit (KIT, Homo sapiens, UniProt P10721, D816V)
KIT autoinhibited: Mast/stem cell growth factor receptor Kit, autoinhibited (KIT, Homo sapiens, UniProt P10721)

Compound | target | test | setting | remaining binding [%]
O=C(c1ccc(Nc2ncc(Cl)c(-c3cc4ccccc4s3)n2)cc1)N1CCC(N2CCCC2)CC1 | Mast/stem cell growth factor receptor Kit (KIT, Homo sapiens, UniProt P10721, V559D) | binding, competition with immobilised ligand | 1 µM | 6.6
CC(=O)N1CCC(c2ccc(C(=O)NC(=N)N)cc2C(F)(F)F)CC1 | KIT A829P | cell-free assay, competition with immobilised ligand | 1 µM | 100
O=C(NCCCN1CCOCC1)c1ccc(Nc2ncc(Cl)c(-c3ccc(Cl)s3)n2)cc1 | KIT D816H | binding, competition with immobilised ligand | 1 µM | 22
O=C(NCC1CCOCC1)c1n[nH]cc1NC(=O)c1c(F)cccc1F | KIT V559D/V654A | binding, competition with immobilised ligand | 1 µM | 90
O=C(Nc1cccnn1)N1CCC(=Cc2cccc(Oc3ccc(C(F)(F)F)cn3)c2)CC1 | KIT L576P | binding, competition with immobilised ligand | 1 µM | 0
CCN1CCN(Cc2ccc(C(=O)Nc3ccc(C)c(Oc4ccc5c(c4)CC(=O)N5)c3)cc2C(F)(F)F)CC1 | KIT D816H | binding, competition with immobilised ligand | 1 µM | 100
COc1ccnn2ncc(-c3ccnc(N(C)C)n3)c12 | KIT A829P | binding | 1 µM | 85
N#Cc1ccc(Nc2ccc3[nH]c(=O)[nH]c3c2)c(Cl)c1 | KIT D816V | cell-free assay, competition with immobilised ligand | 1 µM | 88
CN(C)c1nccc(-c2cnc3ncccn23)n1 | KIT autoinhibited | binding | 1 µM | 76
CC(C)(O)c1cncc(-c2nc3ccc(F)cc3n2C2CC2)c1 | KIT D816H | cell-free assay, competition with immobilised ligand | 1 µM | 100
C[C@H]1CCN(c2nccc(-c3cnn4ncccc34)n2)C1 | KIT L576P | binding | 1 µM | 67
C[C@@H](c1ccc(-n2cnc3c(N)ncnc32)cc1)N1CCc2nn(C)c(Cc3ccccc3)c2C1=O | KIT D816H | binding, competition with immobilised ligand | 0.1 µM | 64
CC1=C(C#N)[C@@H](c2ccc3[nH]nc(C)c3c2)C(C#N)=C(c2ccc(Cl)cc2)N1 | Mast/stem cell growth factor receptor Kit (KIT, Homo sapiens, UniProt P10721) | cell-free assay, competition with immobilised ligand | 1 µM | 95.4
c1cncc(-c2cccc(Nc3nccc(NC4CCCCC4)n3)c2)c1 | KIT autoinhibited | binding, competition with immobilised ligand | 10 µM | 43
C[C@H](c1ccnc(Nc2nc3ccc(-c4cc(N(C)C)ncn4)cc3[nH]2)c1)N1CCN(C(=O)CC(F)(F)F)CC1 | KIT V559D/V654A | cell-free assay, competition with immobilised ligand | 0.1 µM | 100
O=C(c1ccc(Nc2ncc(Cl)c(-c3ccc(Cl)s3)n2)cc1)N1CCC(N2CCCC2)CC1 | KIT D816V | binding, competition with immobilised ligand | 1 µM | 17
N[C@H]1CCN(c2nccc(-c3cnn4ncccc34)n2)C1 | KIT D816H | binding | 1 µM | 64
CNC(=O)[C@@H]1CC[C@@H](n2c(-c3ccc4cnccc4c3)nc3ccc(C(=O)NCc4cccc(C(N)=O)c4)cc32)C1 | KIT D816V | binding, competition with immobilised ligand | 1 µM | 99
CC1CCCN1c1nccc(-c2cnn3ncccc23)n1 (stereo not shown) | Mast/stem cell growth factor receptor Kit (KIT, Homo sapiens, UniProt P10721, T670I/V559D) | binding | 1 µM | 100
O=S(=O)(NC1CCC(c2cc(F)ccc2F)(S(=O)(=O)c2ccc(Cl)cc2)CC1)C(F)(F)F (stereo not shown) | KIT V559D/V654A | cell-free assay, competition with immobilised ligand | 1 µM | 88
COc1cnc(Nc2cccc(S(N)(=O)=O)c2)nc1N1CCN(c2ccccc2)C(=O)C1 | KIT autoinhibited | binding, competition with immobilised ligand | 1 µM | 95
Cc1cnn2ncc(-c3ccnc(N(C)C)n3)c2c1 | KIT V559D/V654A | binding | 1 µM | 100
